Where a name gives a salt, the structure may show the parent alone.
Columns and labels:
5-HT1A receptor = 5-HT1A receptor (Homo sapiens, UniProt P08908); test: Radioligand binding competition, 5-HT1A
male BALB/c mice = test: Novel object recognition, scopolamine-induced; type: in vivo; conditions: 1.0 mg/kg scopolamine; memantine 10 mg/kg; SB-742457 0.2 or 1.0 mg/kg
Procedure, shortened: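 All drugs were dissolved in saline and given IP; control animals received saline vehicle. Each group had at least 8 male BALB/c mice. Read-out was novel object recognition index, reported as mean ± SE.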

[1] = Metabolism in human liver S9 fraction; type: in vitro ADME; conditions: for half-life at 1 µM / half-life at 2 µM: human, liver S9 fraction
imidazoline I2 receptor = test: Radioligand binding competition, imidazoline I2
male CD1 mice = test: Maximum tolerated dose, 5-day oral; type: in vivo
Procedure, shortened: (§1)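 Male CD1 mice received test compound in sterile water orally at 10, 30 or 60 mg/kg once daily for 5 days (n = 8 per group). Body weight and deaths were recorded daily, followed by a 2-week observation phase. MTD was taken as the highest dose causing neither mortality nor body-weight loss.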

[2] = Maximum tolerated dose, 5-day oral; type: in vivo, mice; conditions: male, CD1, mouse, in vivo, po
Procedure, shortened: as §1

Sequence of 5-HT1A receptor (P08908 whole entry): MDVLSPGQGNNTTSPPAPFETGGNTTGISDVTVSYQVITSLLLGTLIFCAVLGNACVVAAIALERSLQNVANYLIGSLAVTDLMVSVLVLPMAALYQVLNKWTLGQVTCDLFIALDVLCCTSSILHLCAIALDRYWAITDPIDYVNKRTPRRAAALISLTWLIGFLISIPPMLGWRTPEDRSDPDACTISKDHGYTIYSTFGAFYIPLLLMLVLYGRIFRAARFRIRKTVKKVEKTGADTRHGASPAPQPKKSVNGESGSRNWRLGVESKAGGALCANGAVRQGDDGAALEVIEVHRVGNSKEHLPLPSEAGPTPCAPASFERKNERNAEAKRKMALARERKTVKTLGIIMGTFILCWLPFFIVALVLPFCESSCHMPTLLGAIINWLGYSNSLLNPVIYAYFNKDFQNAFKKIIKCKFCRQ

For Cc1ccc2c(c1)c1c(n2CCc2ccccc2)CCN(C)C1 [AVN-101, 2,8-dimethyl-5-penethyl-2,3,4,5-tetra-hydro-1h-pyrido[[4,3-B]]indole hydrochloride], the Ki (5-HT1A receptor) was > 30 nM, the “effect on deficit in novel object recognition” value (male BALB/c mice) was “partially reverse” and the half-life at 1 µM ([1]; T1/2, +NADPH+UDPGA) was 26.2 min. It also gave a half-life at 2 µM ([1]; T1/2, +NADPH+UDPGA) of 58.9 min, a half-life at 1 µM ([1]; T1/2, +NADPH) of 24.8 min and a half-life at 2 µM ([1]; T1/2, +NADPH) of 87.1 min. For the same compound, the “metabolism with UDPGA only” value ([1]; phase 2 co-factor UDPGA only) was “no metabolism”, the Ki (imidazoline I2 receptor) was 179 nM and the mortality (male CD1 mice; 30 mg/kg PO once daily for 5 days) was 12.5%. The mortality (male CD1 mice; 60 mg/kg PO once daily for 5 days) was 50%, the body weight (male CD1 mice; 60 mg/kg, starting from the 4th day) was “statistically significant weight loss” and the MTD at 5 days [2] was 10 to 30 mg/kg.
